Data from PMC7993273 (Clinical and Translational Science, 2021).
“And” between values parts separate entries of the source, which are not always exact repeats. Identical values can stand only once.

How the values were obtained:
[1] = Exposure at the 480-mg dose in HVs, study BGB-3111-106; format: in vivo, human
Population PK model = format: in vivo, human
[2] = cited from earlier work
[3] = format: in vivo, human; details: 160 mg b.i.d.
How it was run: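 Final population PK model built from 4,925 plasma samples from 632 healthy volunteers and B-cell malignancy patients, on oral doses of 20–320 mg q.d. or b.i.d. Plasma levels were measured by validated HPLC-MS/MS (LLOQ 1 ng/mL). Steady-state AUCss, Cmax,ss and Cmin,ss were simulated for repeated 160 mg b.i.d. dosing, comparing 5th/95th-percentile covariate values against a median-covariate typical patient.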

[4] = oral, patients with B-cell malignancies

SMILES: C=CC(=O)N1CCC([C@@H]2CCNc3c(C(N)=O)c(-c4ccc(Oc5ccccc5)cc4)nn32)CC1 [zanubrutinib, Zanubrutinib]
- dose dependence of exposure at the 480-mg dose [1]: less than dose‐proportional increase in exposure
- Ka, final model estimate (95% CI) (Population PK model; absorption rate constant): 0.526 (0.525, 0.526) 1/hour
- D1, bootstrap estimate median (2.5–97.5 percentiles) (Population PK model; bootstrap of 1,000 datasets): 1.114 (0.974, 1.265) hour
- IIV D1, bootstrap estimate median (2.5–97.5 percentiles) (Population PK model; bootstrap of 1,000 datasets): 62.2 (51.9, 72.4)
- IIV Q/F, bootstrap estimate median (2.5–97.5 percentiles) (Population PK model; bootstrap of 1,000 datasets): 103 (83.9, 118)
- IIV Vc/F, bootstrap estimate median (2.5–97.5 percentiles) (Population PK model; bootstrap of 1,000 datasets): 39.2 (25.9, 57.8)
- IIV Vp/F, bootstrap estimate median (2.5–97.5 percentiles) (Population PK model; bootstrap of 1,000 datasets): 80.4 (58.9, 94.6)
- IOV D1, bootstrap estimate median (2.5–97.5 percentiles) (Population PK model; bootstrap of 1,000 datasets): 62.2 (51.9, 72.4)
- IOV Vc/F, bootstrap estimate median (2.5–97.5 percentiles) (Population PK model; bootstrap of 1,000 datasets): 65.9 (49.4, 76.8)
- Ka, bootstrap estimate median (2.5–97.5 percentiles) (Population PK model; bootstrap of 1,000 datasets): 0.524 (0.481, 0.591) 1/hour
- Q/F, bootstrap estimate median (2.5–97.5 percentiles) (Population PK model; bootstrap of 1,000 datasets): 25.6 (19.9, 32.3) L/hour
- Vc/F, bootstrap estimate median (2.5–97.5 percentiles) (Population PK model; bootstrap of 1,000 datasets): 115 (88.4, 151) L
- Vp/F, bootstrap estimate median (2.5–97.5 percentiles) (Population PK model; bootstrap of 1,000 datasets): 363 (274, 513) L
- CL/F (HV), bootstrap estimate median (2.5–97.5 percentiles) (Population PK model; bootstrap of 1,000 datasets, healthy volunteers): 119 (110, 127) L/hour
- CL/F (patient), bootstrap estimate median (2.5–97.5 percentiles) (Population PK model; bootstrap of 1,000 datasets, patient): 169 (162, 178) L/hour
- effect of co-administration with PPIs and other ARAs on the PKs (Population PK model; covariate analysis, patients in clinical studies): did not appear to significantly impact
- D1, final model estimate (95% CI) (Population PK model; duration of zero-order absorption into the depot compartment): 1.13 hour and 1.128 (1.125, 1.131) hour
- coefficient of variance of elimination t 1/2 (Population PK model; final population PK model): 40.0%
- CL/F (HV), final model estimate (95% CI) (Population PK model; healthy volunteers): 118 (107, 130) L/hour
- Q/F, final model estimate (95% CI) (Population PK model; human, in vivo): 26.5 L/hour and 26.5 (26.3, 26.7) L/hour
- Vc/F, final model estimate (95% CI) (Population PK model; human, in vivo): 112 L and 112 (111, 113) L
- Vp/F, final model estimate (95% CI) (Population PK model; human, in vivo): 345 L and 345 (343, 347) L
- half-life (Population PK model; human, plasma, oral): 3.44 h
- IIV D1, final model estimate (95% CI) (Population PK model; interindividual variability): 62.3 (57.1, 67.1)
- IIV Q/F, final model estimate (95% CI) (Population PK model; interindividual variability): 102 (97.8, 106)
- IIV Vc/F, final model estimate (95% CI) (Population PK model; interindividual variability): 37.1 (NA, 53.1)
- IIV Vp/F, final model estimate (95% CI) (Population PK model; interindividual variability): 86.4 (71.3, 99.3)
- IIV estimated for CL/F (Population PK model; interindividual variability): 36.7%
- IIV estimated for Vc/F (Population PK model; interindividual variability): 37.1%
- IOV Vc/F, final model estimate (95% CI) (Population PK model; interoccasion variability): 67.5 (66.8, 68.3)
- absorption rate constant (Population PK model; typical patient with ALT of 18 U/L): 0.526 hour^‐1
- CL/F (patient), final model estimate (95% CI) (Population PK model; typical patient with B-cell malignancy, ALT 18 U/L): 170 L/hour and 170 (169, 170) L/hour
- systemic accumulation after multiple-dose administration ([2]; 40 mg to 320 mg q.d. and 160 mg b.i.d.): limited systemic accumulation
- dose dependence of Cmax and AUC0–∞ ([2]; doses from 40 mg to 320 mg): dose‐proportional increase
- mean terminal elimination half-life (t 1/2) [2, 4]: 2 to 4 h
- median time to peak plasma concentration (Tmax) [2, 4]: 2 h
- magnitude of effect of ALT on AUCss [3]: < 15%
- magnitude of effect of ALT on Cmax,ss [3]: < 10%
- magnitude of effect of ALT on Cmin,ss [3]: < 30%
- AUC ([3]; human, plasma, oral, 160 mg, total daily AUC, typical patient): 1890 ng·h/mL
